Assay results reported in ChEMBL document CHEMBL1255405 (Antimicrob Agents Chemother, 2010).

Assays:
[1] = Apparent oral clearance in Papua new Guinean women in second or third trimester of pregnancy using pharmacokinetic final covariate model at 450 mg/day, po administered as three divided doses in presence of sulfadoxine-pyrimethamine by HPLC method; format: ADME, organism-based; settings: female, human, in vivo
Method in brief: (§1)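 Papua New Guinean women in the second or third trimester of pregnancy (n=30) and age-matched nonpregnant women (n=30) took CQ 450 mg (8.5 mg/kg/day) as whole tablets with water once daily for 3 days, plus single-dose sulfadoxine-pyrimethamine, without fasting. Plasma was sampled from baseline to 72 h and on days 7–42. CQ and DECQ were measured by HPLC (UV 340 nm) and analysed by population PK modelling, with weight-allometric scaling expressed relative to F.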

Homo sapiens [2] = assay: Central compartment volume of distribution in Papua new Guinean women in second or third trimester of pregnancy using pharmacokinetic base model at 450 mg/day, po administered as three divided doses in presence of sulfadoxine-pyrimethamine by HPLC method; format: ADME, organism-based; settings: in vivo; method in brief: as §1
Homo sapiens [3] = assay: Central compartment volume of distribution in Papua new Guinean women in second or third trimester of pregnancy using pharmacokinetic final covariate model at 450 mg/day, po administered as three divided doses in presence of sulfadoxine-pyrimethamine by HPLC method; format: ADME, organism-based; settings: in vivo; method in brief: as §1
Homo sapiens [4] = assay: Peripheral compartment volume of distribution in Papua new Guinean women in second or third trimester of pregnancy using pharmacokinetic base model at 450 mg/day, po administered as three divided doses in presence of sulfadoxine-pyrimethamine by HPLC method; format: ADME, organism-based; settings: in vivo; method in brief: as §1
Homo sapiens [5] = assay: Peripheral compartment volume of distribution in Papua new Guinean women in second or third trimester of pregnancy using pharmacokinetic final covariate model at 450 mg/day, po administered as three divided doses in presence of sulfadoxine-pyrimethamine by HPLC method; format: ADME, organism-based; settings: in vivo; method in brief: as §1
Homo sapiens [6] = assay: Central compartment volume of distribution in Papua new Guinean women in second or third trimester of pregnancy using pharmacokinetic base model assessed as monodesethychloroquine at 450 mg/day, po administered as three divided doses in presence of sulfadoxine-pyrimethamine by HPLC method; format: ADME, organism-based; settings: in vivo; method in brief: as §1
Homo sapiens [7] = assay: Central compartment volume of distribution in Papua new Guinean women in second or third trimester of pregnancy using pharmacokinetic final covariate model assessed as monodesethychloroquine at 450 mg/day, po administered as three divided doses in presence of sulfadoxine-pyrimethamine by HPLC method; format: ADME, organism-based; settings: in vivo; method in brief: as §1
Homo sapiens [8] = assay: Peripheral compartment volume of distribution in Papua new Guinean women in second or third trimester of pregnancy using pharmacokinetic base model assessed as monodesethychloroquine at 450 mg/day, po administered as three divided doses in presence of sulfadoxine-pyrimethamine by HPLC method; format: ADME, organism-based; settings: in vivo; method in brief: as §1
Homo sapiens [9] = assay: Peripheral compartment volume of distribution in Papua new Guinean women in second or third trimester of pregnancy using pharmacokinetic final covariate model assessed as monodesethychloroquine at 450 mg/day, po administered as three divided doses in presence of sulfadoxine-pyrimethamine by HPLC method; format: ADME, organism-based; settings: in vivo; method in brief: as §1
[10] = Cmax in women at 450 mg/day, po administered as three divided doses by HPLC method; format: ADME, organism-based; parameters: dose 450 mg/day, route oral; settings: female, human, in vivo
Method in brief: (§2)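 Simulated values, not observed data. Final population PK model parameters were applied in NONMEM to hypothetical pregnant and nonpregnant women (n=1,000 each) generated with mvtnorm, with covariates such as weight drawn from the original subjects. Cmax, Tmax and AUC0-∞ of CQ and DECQ were derived for a range of plausible CQ regimens.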

[11] = Cmax in Papua new Guinean pregnant women at 450 mg/day, po administered as three divided doses by HPLC method; format: ADME, organism-based; parameters: dose 450 mg/day, route oral; settings: female, human, in vivo; method in brief: as §2
[12] = Cmax in Papua new Guinean pregnant women at 600 mg/day, po administered as three divided doses by HPLC method; format: ADME, organism-based; parameters: dose 600 mg/day, route oral; settings: female, human, in vivo; method in brief: as §2
[13] = Cmax in Papua new Guinean pregnant women at 750 mg/day, po administered as three divided doses by HPLC method; format: ADME, organism-based; parameters: dose 750 mg/day, route oral; settings: female, human, in vivo; method in brief: as §2
[14] = AUC (0 to infinity) in women at 450 mg/day, po administered as three divided doses by HPLC method; format: ADME, organism-based; parameters: dose 450 mg/day, time infinity, route oral; settings: female, human, plasma; method in brief: as §1
[15] = AUC (0 to infinity) in Papua new Guinean pregnant women at 450 mg/day, po administered as three divided doses by HPLC method; format: ADME, organism-based; parameters: dose 450 mg/day, time infinity, route oral; settings: female, human, plasma; method in brief: as §1
[16] = AUC (0 to infinity) in Papua new Guinean pregnant women at 600 mg/day, po administered as three divided doses by HPLC method; format: ADME, organism-based; parameters: dose 600 mg/day, time infinity, route oral; settings: female, human, plasma; method in brief: as §2
[17] = AUC (0 to infinity) in Papua new Guinean pregnant women at 750 mg/day, po administered as three divided doses by HPLC method; format: ADME, organism-based; parameters: dose 750 mg/day, route oral, time infinity; settings: female, human, plasma; method in brief: as §2
Homo sapiens [18] = assay: Cmax in women assessed as monodesethychloroquine at 450 mg/day, po administered as three divided doses by HPLC method; format: ADME, organism-based; parameters: dose 450 mg/day, route oral; settings: in vivo; method in brief: as §2
Homo sapiens [19] = assay: Cmax in Papua new Guinean pregnant women assessed as monodesethychloroquine at 450 mg/day, po administered as three divided doses by HPLC method; format: ADME, organism-based; parameters: dose 450 mg/day, route oral; settings: in vivo; method in brief: as §2
Homo sapiens [20] = assay: Cmax in Papua new Guinean pregnant women assessed as monodesethychloroquine at 600 mg/day, po administered as three divided doses by HPLC method; format: ADME, organism-based; parameters: dose 600 mg/day, route oral; settings: in vivo; method in brief: as §2
Homo sapiens [21] = assay: Cmax in Papua new Guinean pregnant women assessed as monodesethychloroquine at 750 mg/day, po administered as three divided doses by HPLC method; format: ADME, organism-based; parameters: dose 750 mg/day, route oral; settings: in vivo; method in brief: as §2
Homo sapiens [22] = assay: AUC (0 to infinity) in women assessed as monodesethychloroquine at 450 mg/day, po administered as three divided doses by HPLC method; format: ADME, organism-based, Plasma; parameters: dose 450 mg/day, route oral, time infinity; settings: in vivo; method in brief: as §1
Homo sapiens [23] = assay: AUC (0 to infinity) in Papua new Guinean pregnant women assessed as monodesethychloroquine at 450 mg/day, po administered as three divided doses by HPLC method; format: ADME, organism-based, Plasma; parameters: dose 450 mg/day, route oral, time infinity; settings: in vivo; method in brief: as §1
Homo sapiens [24] = assay: AUC (0 to infinity) in Papua new Guinean pregnant women assessed as monodesethychloroquine at 600 mg/day, po administered as three divided doses by HPLC method; format: ADME, organism-based, Plasma; parameters: dose 600 mg/day, time infinity, route oral; settings: in vivo; method in brief: as §2
Homo sapiens [25] = assay: AUC (0 to infinity) in Papua new Guinean pregnant women assessed as monodesethychloroquine at 750 mg/day, po administered as three divided doses by HPLC method; format: ADME, organism-based, Plasma; parameters: dose 750 mg/day, time infinity, route oral; settings: in vivo; method in brief: as §2
[26] = Apparent oral clearance in Papua new Guinean women in second or third trimester of pregnancy using pharmacokinetic base model at 450 mg/day, po administered as three divided doses in presence of sulfadoxine-pyrimethamine by HPLC method; format: ADME, organism-based; settings: female, human, in vivo; method in brief: as §1

**Q.** With `CCN(CC)CCCC(C)Nc1ccnc2cc(Cl)ccc12` (stereo unspecified) [CHLOROQUINE] as the compound, how does the CL/F [1] read?
**A.** The CL/F was 488 mL/min.

**Q.** And the Vc/F (Homo sapiens [2])?
**A.** The Vc/F was 4160 L.

**Q.** What about the Vc/F (Homo sapiens [3]) of the same compound?
**A.** Its Vc/F is 4220 L.

**Q.** What about the Vp/F (Homo sapiens [4]) of the same compound?
**A.** Its Vp/F is 5200 L.

**Q.** What about the Vp/F (Homo sapiens [5]) of the same compound?
**A.** The Vp/F was 5190 L.

**Q.** And the Vc/F (Homo sapiens [6])?
**A.** The Vc/F was 39.9 L.

**Q.** And the Vc/F (Homo sapiens [7])?
**A.** The Vc/F was 40 L.

**Q.** And the Vp/F (Homo sapiens [8])?
**A.** The Vp/F was 812 L.

**Q.** What about the Vp/F (Homo sapiens [9]) of the same compound?
**A.** Its Vp/F is 840 L.

**Q.** And the Cmax [10]?
**A.** The Cmax was 376 ng/mL.

**Q.** What about the Cmax [11] of the same compound?
**A.** Its Cmax is 296 ng/mL.

**Q.** And the Cmax [12]?
**A.** The Cmax was 395 ng/mL.

**Q.** What about the Cmax [13] of the same compound?
**A.** Its Cmax is 494 ng/mL.

**Q.** What about the AUC(0-inf) [14] of the same compound?
**A.** Its AUC(0-inf) is 50000 ng·h/mL.

**Q.** And the AUC(0-inf) [15]?
**A.** Its AUC(0-inf) is 35700 ng·h/mL.

**Q.** What about the AUC(0-inf) [16] of the same compound?
**A.** Its AUC(0-inf) is 47500 ng·h/mL.

**Q.** What about the AUC(0-inf) [17] of the same compound?
**A.** The AUC(0-inf) was 59400 ng·h/mL.

**Q.** And the Cmax (Homo sapiens [18])?
**A.** The Cmax was 186 ng/mL.

**Q.** What about the Cmax (Homo sapiens [19]) of the same compound?
**A.** The Cmax was 139 ng/mL.

**Q.** And the Cmax (Homo sapiens [20])?
**A.** The Cmax was 185 ng/mL.

**Q.** And the Cmax (Homo sapiens [21])?
**A.** Its Cmax is 232 ng/mL.

**Q.** What about the AUC (Homo sapiens [22]) of the same compound?
**A.** The AUC was 41255 ng·h/mL.

**Q.** And the AUC (Homo sapiens [23])?
**A.** The AUC was 23876 ng·h/mL.

**Q.** What about the AUC (Homo sapiens [24]) of the same compound?
**A.** Its AUC is 31835 ng·h/mL.

**Q.** And the AUC (Homo sapiens [25])?
**A.** Its AUC is 39793 ng·h/mL.

**Q.** What about the CL/F [26] of the same compound?
**A.** Its CL/F is 568 mL/min.
